Source: ChEMBL document CHEMBL4038346, “Effect of Nitrogen Atom Substitution in A3 Adenosine Receptor Binding: N-(4,6-Diarylpyridin-2-yl)acetamides as Potent and Selective Antagonists” (J Med Chem, 2017)
Blank lines part the entries; values can stand above or below the compound they belong to. Activity calls are given as the source filed them. No cut-off for these calls is given here.

Assays:
Adenosine receptor A1 = target: T1, Adenosine receptor A1 (Homo sapiens, UniProt P30542); test: Displacement of [3H]DPCPX from human adenosine A1 receptor expressed in CHO cell membranes after 60 mins
T1 sequence (P30542 whole entry): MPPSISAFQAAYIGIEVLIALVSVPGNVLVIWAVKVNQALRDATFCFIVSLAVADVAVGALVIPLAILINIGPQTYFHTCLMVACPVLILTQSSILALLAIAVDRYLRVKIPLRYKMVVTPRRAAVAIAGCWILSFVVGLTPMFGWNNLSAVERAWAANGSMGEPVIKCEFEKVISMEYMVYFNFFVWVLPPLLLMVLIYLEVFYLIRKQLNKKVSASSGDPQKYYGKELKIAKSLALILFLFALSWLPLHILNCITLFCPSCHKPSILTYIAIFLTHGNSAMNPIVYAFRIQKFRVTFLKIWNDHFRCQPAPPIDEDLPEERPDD

Adenosine receptor A2b = target: T2, Adenosine receptor A2b (Homo sapiens, UniProt P29275); test: Displacement of [3H]DPCPX from human adenosine A2B receptor expressed in HEK293 cell membranes after 30 mins
T2 sequence (P29275 whole entry): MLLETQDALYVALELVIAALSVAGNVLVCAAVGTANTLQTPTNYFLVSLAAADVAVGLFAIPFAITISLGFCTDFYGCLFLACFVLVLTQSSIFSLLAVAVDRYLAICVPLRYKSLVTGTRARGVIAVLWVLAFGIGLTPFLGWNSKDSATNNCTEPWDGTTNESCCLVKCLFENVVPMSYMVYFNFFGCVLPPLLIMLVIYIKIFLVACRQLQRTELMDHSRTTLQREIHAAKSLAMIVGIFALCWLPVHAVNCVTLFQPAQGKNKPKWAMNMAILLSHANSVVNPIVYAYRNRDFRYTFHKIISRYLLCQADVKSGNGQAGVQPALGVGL

Adenosine receptor A3 = target: T3, Adenosine receptor A3 (Homo sapiens, UniProt P0DMS8); test: (§1) Displacement of [3H]NECA from human adenosine A3 receptor expressed in human HeLa cell membranes after 180 mins
T3 sequence (P0DMS8 whole entry): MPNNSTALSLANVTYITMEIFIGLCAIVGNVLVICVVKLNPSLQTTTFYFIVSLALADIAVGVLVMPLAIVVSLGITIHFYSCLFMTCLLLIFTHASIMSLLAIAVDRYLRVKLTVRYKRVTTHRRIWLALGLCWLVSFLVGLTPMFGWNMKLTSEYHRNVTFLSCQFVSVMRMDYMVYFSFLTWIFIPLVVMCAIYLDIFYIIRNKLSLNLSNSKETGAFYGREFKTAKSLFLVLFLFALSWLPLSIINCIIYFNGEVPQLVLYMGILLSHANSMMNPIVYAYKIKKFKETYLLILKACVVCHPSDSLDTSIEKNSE

Adenosine receptor A2a [1] = target: T4, Adenosine receptor A2a (Homo sapiens, UniProt P29274); test: Displacement of [3H]ZM241385 from human adenosine A2A receptor expressed in human HeLa cell membranes at 1 uM after 30 mins relative to control
[2] = target: T5, Adenosine receptor A1 (Homo sapiens) (UniProt P30542); test: Displacement of [3H]DPCPX from human adenosine A1 receptor expressed in CHO cell membranes at 1 uM after 60 mins relative to control
T5 sequence (whole entry): T1 sequence (P30542 whole entry)

[3] = target: T6, Adenosine receptor A2b (Homo sapiens) (UniProt P29275); test: Displacement of [3H]DPCPX from human adenosine A2B receptor expressed in HEK293 cell membranes at 1 uM after 30 mins relative to control
T6 sequence (whole entry): T2 sequence (P29275 whole entry)

[4] = target: T7, Adenosine receptor A3 (Homo sapiens) (UniProt P0DMS8); test: as §1
T7 sequence (whole entry): T3 sequence (P0DMS8 whole entry)

Adenosine receptor A2a [5] = target: T4, Adenosine receptor A2a; test: Displacement of [3H]ZM241385 from human adenosine A2A receptor expressed in human HeLa cell membranes after 30 mins
[6] = target: T7, Adenosine receptor A3 (Homo sapiens); test: Antagonist activity at human adenosine A3 receptor expressed in CHO cells assessed as decrease in NECA-induced inhibition of forskolin-stimulated cAMP formation preincubated for 15 mins followed by NECA addition for 10 mins and subsequent forskolin challenge for 5 mins by enzyme immunoassay; assay type: functional, cell-based
Outline: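 CHO-A3 cells seeded at 20 000/well in DMEM-F12 with 10% FCS and 1% L-glutamine, grown 24 h at 37 °C, 5% CO2. Washed, then preincubated 15 min at 37 °C in DMEM-F12/25 mM HEPES pH 7.4 with 30 μM rolipram plus antagonist.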

[7] = target: Adenosine receptors; A1 & A3 (Homo sapiens) (UniProt P30542+P0DMS8); test: Selectivity ratio of Ki for human adenosine A1 receptor expressed in CHO cell membranes to Ki for human adenosine A3 receptor expressed in human HeLa cell membranes; assay type: cell-based

T4 sequence (P29274 whole entry): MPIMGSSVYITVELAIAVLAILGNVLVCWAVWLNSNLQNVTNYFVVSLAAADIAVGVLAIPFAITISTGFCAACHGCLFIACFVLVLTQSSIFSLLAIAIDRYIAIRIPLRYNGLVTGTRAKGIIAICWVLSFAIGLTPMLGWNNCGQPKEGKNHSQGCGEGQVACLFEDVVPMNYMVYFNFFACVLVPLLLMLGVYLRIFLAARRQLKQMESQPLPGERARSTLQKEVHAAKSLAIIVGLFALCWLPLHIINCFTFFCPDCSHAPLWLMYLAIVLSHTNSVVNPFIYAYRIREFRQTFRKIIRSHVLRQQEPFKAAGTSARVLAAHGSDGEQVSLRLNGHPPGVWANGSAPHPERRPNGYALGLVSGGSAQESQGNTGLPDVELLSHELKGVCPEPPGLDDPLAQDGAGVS

Ki (Adenosine receptor A1): 21.1 nM | Ki (Adenosine receptor A2b): 51.2 nM | Ki (Adenosine receptor A3): 98.5 nM | inhibition (Adenosine receptor A2a [1]): 49%
SMILES: CC(=O)Nc1cc(-c2ccccc2)cc(-c2ccccc2)n1

Ki (Adenosine receptor A3): 781 nM | inhibition [2]: 8% | inhibition (Adenosine receptor A2a [1]): 1% | inhibition [3]: 19%
SMILES: COc1ccccc1-c1cc(NC(C)=O)nc(-c2ccccc2OC)c1

inhibition (Adenosine receptor A2a [1]): 2%
SMILES: COc1cc(OC)cc(-c2cc(NC(C)=O)nc(-c3cc(OC)cc(OC)c3)c2)c1

inhibition [4]: Active
SMILES: CC(=O)Nc1cc(-c2ccc(C(C)=O)cc2)nc(-c2ccc(C(C)=O)cc2)n1

inhibition (Adenosine receptor A2a [1]): 1%
SMILES: COc1cccc(OC)c1-c1cc(NC(C)=O)nc(-c2c(OC)cccc2OC)c1

inhibition (Adenosine receptor A2a [1]): 1%
SMILES: COc1ccc(-c2cc(NC(C)=O)nc(-c3ccc(OC)c(OC)c3)c2)cc1OC

Ki (Adenosine receptor A2a [5]): 353 nM
SMILES: COc1cccc(-c2cc(NC(C)=O)nc(-c3cccc(OC)c3OC)c2)c1OC

Ki (Adenosine receptor A1): 239 nM | inhibition (Adenosine receptor A2a [1]): 21%
SMILES: COc1cccc(-c2cc(NC(C)=O)nc(-c3cccc(OC)c3)c2)c1

inhibition (Adenosine receptor A2a [1]): 2%
SMILES: CSc1ccc(-c2cc(NC(C)=O)nc(-c3ccc(SC)cc3)c2)cc1

inhibition (Adenosine receptor A2a [1]): 4%
SMILES: CC(=O)Nc1cc(-c2ccc(C(C)=O)cc2)cc(-c2ccc(C(C)=O)cc2)n1

inhibition (Adenosine receptor A2a [1]): 15%
SMILES: COc1ccc(-c2cc(NC(C)=O)nc(-c3ccc(OC)cc3)c2)cc1

inhibition (Adenosine receptor A2a [1]): 1%
SMILES: CC(=O)Nc1cc(-c2ccc(OC(F)(F)F)cc2)cc(-c2ccc(OC(F)(F)F)cc2)n1

Ki (Adenosine receptor A1): 91.1 nM | Ki (Adenosine receptor A3): 2.8 nM | inhibition (Adenosine receptor A2a [1]): 9% | inhibition [3]: 27% | Kb [6]: 1.9 nM | Ratio Ki [7]: 30
SMILES: CC(=O)Nc1cc(-c2ccc3c(c2)OCO3)cc(-c2ccc3c(c2)OCO3)n1

inhibition (Adenosine receptor A2a [1]): 2%
SMILES: COc1ccc(-c2cc(NC(C)=O)nc(-c3ccc(OC)cc3OC)c2)c(OC)c1

Ki (Adenosine receptor A3): 116 nM | inhibition [2]: 8% | inhibition (Adenosine receptor A2a [1]): 15% | inhibition [3]: 4%
SMILES: COc1cc(-c2cc(NC(C)=O)nc(-c3cc(OC)c(OC)c(OC)c3)c2)cc(OC)c1OC

inhibition (Adenosine receptor A2a [1]): 1%
SMILES: CC(=O)Nc1cc(-c2ccc(C)cc2)cc(-c2ccc(C)cc2)n1

Ki (Adenosine receptor A3): 35.2 nM | inhibition [2]: 3% | inhibition (Adenosine receptor A2a [1]): 3% | inhibition [3]: 1%
SMILES: COc1ccc(OC)c(-c2cc(NC(C)=O)nc(-c3cc(OC)ccc3OC)c2)c1

inhibition [4]: Active
SMILES: COc1ccccc1-c1cc(NC(C)=O)nc(-c2ccccc2OC)n1
